# Efa HMGR inh = inhibitors of class II HMG-CoA reductase from Enterococcus faecalis. purified E. faecalis HMGR, NADPH absorbance 340 nm kinetic. 190,000 tested, 0.41% active. AID 1066. inhibition, % at 10 µM;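 active = inhibition above a set limit, the median over all tested compounds plus 3 SD, cut at about 9.5% in these data; inconclusive = no clear call, values can overlap the other calls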;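 also: enzyme runs in reverse so mevalonate oxidation gives rising NADPH absorbance; 0% = complete reaction with DMSO and 100% = background rate lacking mevalonate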
# TNAP inh noacc = inhibitors of human TNAP without phosphate acceptor; AID 1012; 200,000 tested, 0.26% active; P05186; inhibition, % at 20 µM; purified TNAP, CDP-star luminescence, 30 min;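 active = tissue-nonspecific alkaline phosphatase inhibition above about 50% at 20 µM in the single-dose screen, limit read from the data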;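 also: 0% = DMSO negative control and 100% = EDTA positive control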
# Target sequence (P05186 whole entry, looked up): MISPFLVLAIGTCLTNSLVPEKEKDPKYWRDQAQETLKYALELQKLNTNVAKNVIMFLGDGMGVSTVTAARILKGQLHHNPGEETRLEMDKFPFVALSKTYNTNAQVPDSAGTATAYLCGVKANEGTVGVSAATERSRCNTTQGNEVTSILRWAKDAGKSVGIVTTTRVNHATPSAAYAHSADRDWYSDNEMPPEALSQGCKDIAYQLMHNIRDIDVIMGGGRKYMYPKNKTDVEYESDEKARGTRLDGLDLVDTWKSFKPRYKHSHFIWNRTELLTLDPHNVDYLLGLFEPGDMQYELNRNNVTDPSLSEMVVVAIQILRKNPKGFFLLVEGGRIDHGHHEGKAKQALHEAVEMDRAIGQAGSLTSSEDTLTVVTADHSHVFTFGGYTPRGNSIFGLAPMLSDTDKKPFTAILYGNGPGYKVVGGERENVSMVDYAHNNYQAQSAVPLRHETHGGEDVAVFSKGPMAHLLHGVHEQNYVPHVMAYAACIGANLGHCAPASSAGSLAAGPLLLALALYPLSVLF
# INS promoter inh = TRM-6 insulin promoter activity inhibition | 130,000 tested, 0.9% active | TRM-6 cells (human fetal islet line), insulin promoter-eGFP reporter, imaging; reporter expression induced with tamoxifen | inhibition, % at 2 µM | AID 1273;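 active = inhibition above the mean plus 3 SD, with well images judged a real hit on visual review, cut at about 60% in these data, passing the limit was not always enough; inconclusive = inhibition over the cutoff but images rejected on review; inactive = inhibition not above the cutoff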
# TNAP inh hiacc = inhibitors of human TNAP at high phosphate acceptor concentration | purified TNAP, CDP-star luminescence, 1 M DEA | AID 1135 | 200,000 tested, 0.03% active | P05186 | inhibition, % at 20 µM;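 active = over 50% inhibition of tissue-nonspecific alkaline phosphatase at 20 µM in the single-dose screen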;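 also: plate controls were DMSO wells for no effect and EDTA-quenched wells as full inhibition for full effect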
# TNAP act hi DEA = activators of human TNAP at high phosphate acceptor concentration | P05186 | purified TNAP, CDP-star luminescence, 1 M DEA, 30 min; hits give high values; 0 = EDTA background, 1 = DMSO-only activity | activation factor at 20 µM | 200,000 tested, under 10 active | AID 1136;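 active = activation factor at least 2 at 20 µM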
#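 Measured by: Luminescent substrate turnover signal | Test system: Human TNAP | Input: TNAP 1/800 final | Dosing: 20 µM single point | Schedule: 30 min, room temperature | Controls: EDTA wells as negative control, DMSO wells as positive control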
# * = called active by the depositor; ? = inconclusive; nt = no result given. An excerpt weighted towards active compounds, which were near 1.2% of everything screened.
SMILES,Efa HMGR inh,TNAP inh noacc,INS promoter inh,TNAP inh hiacc,TNAP act hi DEA
OCC[C@@H]1C[C@@H](O)[C@H](O)[C@]2(CCCCO2)O1,-2,-11,40,-4,1
COc1ccc(N2CCN(c3ccc(N4C(=O)CC(C)C4=O)cc3[N+](=O)[O-])CC2)cc1 (stereo unspecified),-5,0,77*,6,0.9
Cc1occc1C(=O)NC(C)C1CCCO1 (stereo unspecified),-1,-6,23,3,1
CCOc1cc(/C=C2\C(=O)N(c3nc(-c4ccc(Br)cc4)cs3)N=C2c2ccccc2)ccc1O,4,30,17,22,0.8
S=C(Nc1ccc2cn[nH]c2c1)Nc1ccccc1Cl,-1,-1,64*,5,0.9
O=C(CNS(=O)(=O)c1cccs1)NCc1ccccc1,1,-14,nt,-4,1
COc1ccc(C)cc1S(=O)(=O)Nc1cccnc1,-1,85*,22,64*,0.4
CCc1cccc(CC)c1NC(=O)/C(C#N)=C/c1ccccc1C(F)(F)F,-2,-1,nt,5,1
CCOc1cc(C(=O)N/N=C(\C)Cc2ccc(OC)cc2)cc(OCC)c1OCC,-1,-27,nt,-1,1
NS(=O)(=O)c1cccc(NC(=O)COC(=O)Cc2ccc(Cl)cc2)c1,5,4,-7,5,1
CS(=O)(=O)Nc1ccc(C(=O)NCCSCc2c(F)cccc2Cl)cc1,-3,-8,nt,-6,1.1
COc1ccc(-c2cc(OC)c3ccccc3n2)cc1,0,-4,31,-1,1
Nc1oc2ccccc2c(=O)c1C=O,5,8,27,17,0.8
CCOC(=O)c1c(C)[nH]c(C)c1C(=O)CSc1nncs1,10*,-6,-24,-6,1.1
c1ccc(-c2noc(-c3cccnc3)n2)nc1,-2,-13,89*,-5,1.1
Cc1nc(S(=O)(=O)Cc2ccccc2)nc2c1CCC2,-8,-8,43,-4,1
COc1ccc(S(=O)(=O)N(C)C)cc1NC(=O)COC(=O)c1nn(C)c(=O)c2ccccc12,-3,1,nt,-1,1
COc1ccc(C(c2nnnn2CC2CCCO2)N2CCN(c3ccc(F)cc3)CC2)cc1 (stereo unspecified),-1,-8,nt,-4,1
O=C(NC1CCCC1)C1c2ccccc2C(=O)N1CCCN1CCOCC1 (stereo unspecified),-1,-12,60*,-4,1
Cc1cccc(-n2c3nc(=O)[nH]c(=O)c-3cc3c(C)nn(-c4ccccc4)c32)c1,-1,-10,62*,-2,1
Cc1sc2ncnc(SCC(=O)NC3CC3)c2c1C,2,-12,100*,-2,1
COCCn1c(=O)c2ccccc2c2ccccc2c1=O,-3,-3,nt,-6,1.1
Cc1c(Br)c([N+](=O)[O-])nn1C(C)C(=O)N1CCCc2ccccc21 (stereo unspecified),-2,-7,nt,-2,1
CC(NC(=O)c1cc(=O)[nH]c2ccccc12)c1ccccc1 (stereo unspecified),12*,-6,33,-4,1
CCOc1ccccc1N1CC(C(=O)Nc2ccccc2N2CCOCC2)CC1=O (stereo unspecified),-1,-11,nt,-6,1.1
SMILES,Efa HMGR inh,TNAP inh noacc,INS promoter inh,TNAP inh hiacc,TNAP act hi DEA
CC(C)N=c1scc(-c2ccco2)n1/N=C/c1ccc(O)c(O)c1,-2,74*,-5,21,0.8
CN(CC(=O)NCCc1ccccc1)S(=O)(=O)c1ccccc1,14*,-14,nt,-7,1.1
COc1ccc(NC(=O)C(=S)N2CCCC2)cc1,4,-11,nt,-6,1.1
COc1ccc(-c2n[nH]c3c2C(c2ccc(OC)c(OC)c2)N(c2ccccc2)C3=O)cc1 (stereo unspecified),-2,2,69*,-3,1
Cc1c(/C=C/C(=O)c2ccccc2)cnn1C,-3,-8,nt,-3,1
Cc1c(NS(=O)(=O)c2cc(NC(=O)CCN3CCCC(C)C3)ccc2Cl)c(=O)n(-c2ccccc2)n1C (stereo unspecified),-6,-12,-42,-6,1.1
Cc1ccc(N2CC(O)=C(c3ccccc3)C2=N)cc1,0,-17,73*,-4,1
Cc1ccc2[nH]c3c(NCc4ccco4)ncnc3c2c1,2,-27,85*,-9,1.1
CN(C)CCCN(Cc1ccccc1)C(=S)Nc1ccc(OC(F)F)cc1,-3,-10,nt,-1,1
CCN1C(=O)/C(=C/c2cnn(CC)c2C)SC1=S,-1,-4,-38,1,1
